Measurements reported in ChEMBL document CHEMBL1121422, “2,4-Diamino-5-benzylpyrimidines and analogues as antibacterial agents. 3. C-Benzylation of aminopyridines with phenolic Mannich bases. Synthesis of 1- and 3-deaza analogues of trimethoprim” (J Med Chem, 1980).

biological target: T1, Dihydrofolate reductase (Rattus norvegicus) (UniProt Q920D2); test: Tested for inhibition of dihydrofolate reductase enzyme purified from rat liver at the highest concentration tested; conditions: not given
T1 sequence (whole entry): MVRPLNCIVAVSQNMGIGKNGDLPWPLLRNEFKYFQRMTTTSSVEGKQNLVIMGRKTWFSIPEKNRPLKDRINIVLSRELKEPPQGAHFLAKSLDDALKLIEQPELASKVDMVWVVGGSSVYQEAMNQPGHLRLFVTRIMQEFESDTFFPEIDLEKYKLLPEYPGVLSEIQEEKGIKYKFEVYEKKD
Summary of the method: (§1)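 Enzyme partially purified from rat liver, assayed in phosphate buffer by the Baccanari method. Compound held 5 min with enzyme and buffer at 37 °C before NADPH, then FH2, started the reaction. Percent inhibition of reaction rate recorded at the highest concentration tested.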

Compared with COc1cc(Cc2cnc(N)c(F)c2N)cc(OC)c1O, COc1cc(Cc2cnc(N)c(Br)c2N)cc(OC)c1O is lower in inhibition: 32% for the first, 21% for the second.

First: CC(C)c1cc(Cc2cnc(N)cc2N)cc(C(C)C)c1O
Second: CC(C)c1cc(Cc2cnc(N)c(Br)c2N)cc(C(C)C)c1O
The inhibition of the first is higher: 36% for the first, 0% for the second.

Going from CCc1cc(Cc2ccc(N)nc2N)cc(CC)c1O to COc1cc(Cc2ccc(N)nc2N)cc(OC)c1O, the inhibition rises from 26% to 34%.

First: COc1cc(Cc2cnc(N)cc2N)cc(OC)c1O
Second: COc1cc(CC2C=CC(N)=NC2=O)cc(OC)c1O (centres undefined)
The inhibition of the first is higher: 37% for the first, 2.4% for the second.

Work on CCc1cc(Cc2cc(Cc3cc(CC)c(O)c(CC)c3)c(N)nc2N)cc(CC)c1O yielded an inhibition of 19%.

biological target: T2, Dihydrofolate reductase (Escherichia coli) (UniProt P0ABQ4); test: (§2) Tested for inhibition of dihydrofolate reductase enzyme purified from Escherichia coli at a concentration of 1x 10 e6M; conditions: not given
T2 sequence (whole entry): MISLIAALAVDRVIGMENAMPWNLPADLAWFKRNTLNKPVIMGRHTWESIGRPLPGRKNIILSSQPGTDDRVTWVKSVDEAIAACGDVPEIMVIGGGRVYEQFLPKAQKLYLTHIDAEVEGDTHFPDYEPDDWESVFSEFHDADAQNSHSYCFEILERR
Summary of the method: (§3)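 Affinity-column-purified E. coli enzyme in phosphate buffer (Baccanari method). Compound preincubated 5 min with enzyme and buffer at 37 °C. NADPH added, then FH2 to start the reaction. Value is percent inhibition of reaction rate at the highest concentration tested.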

In the case of COc1cc(CNc2cccc(N)n2)cc(OC)c1O, the inhibition is reported as 29%.

biological target: T2, Dihydrofolate reductase (Escherichia coli); test: Tested for inhibition of dihydrofolate reductase enzyme purified from Escherichia coli […]; conditions: not given; summary of the method: as §3

Compared with COc1cc(Cc2cc(Cc3cc(OC)c(O)c(OC)c3)c(N)nc2N)cc(OC)c1O, COc1cc(Cc2ccc(N)nc2N)cc(OC)c1O is lower in inhibition: 29% for the first, 0% for the second.

Going from COc1cc(CC2C=CC(N)=NC2=O)cc(OC)c1O (centres undefined) to COc1cc(Cc2c(N)ccnc2N)cc(OC)c1O, the inhibition rises from 0% to 26%.

In the case of COc1cc(Cc2cnc(N)c(Br)c2N)cc(OC)c1O, the inhibition is reported as 11%.

biological target: T2, Dihydrofolate reductase (Escherichia coli); test: as §2; conditions: not given; summary of the method: as §3

For COc1cc(CNc2cccc(N)n2)cc(OC)c1O, the inhibition was 25%.

biological target: T3, Dihydrofolate reductase (Rattus norvegicus, UniProt Q920D2); test: Inhibition of dihydrofolate reductase from rat liver […]; conditions: read-out: I50; summary of the method: as §1
T3 sequence (Q920D2 whole entry): T1 sequence (whole entry)

COc1cc(Cc2cnc(N)c(F)c2N)cc(OC)c1O and COc1cc(Cc2cnc(N)c(Br)c2N)cc(OC)c1O are within 1.5-fold of each other in IC50: about 35 mM for the first, about 42 mM for the second.

CC(C)c1cc(Cc2cnc(N)cc2N)cc(C(C)C)c1O and CC(C)c1cc(Cc2cnc(N)c(Br)c2N)cc(C(C)C)c1O are within 1.5-fold of each other in IC50: about 27 mM for the first, about 23.7 mM for the second.

Compared with COc1cc(Cc2cc(Cc3cc(OC)c(O)c(OC)c3)c(N)nc2N)cc(OC)c1O, COc1cc(CC2=CC(Cc3cc(OC)c(O)c(OC)c3)C(=O)N=C2N)cc(OC)c1O (centres undefined) is 1.7-fold lower in IC50: 24 mM for the first, 14 mM for the second.

First: CCc1cc(Cc2ccc(N)nc2N)cc(CC)c1O
Second: COc1cc(Cc2ccc(N)nc2N)cc(OC)c1O
The IC50 of the first is 4-fold higher: about 40 mM for the first, about 10 mM for the second. The second is the more potent here.

Compared with COc1cc(Cc2cnc(N)cc2N)cc(OC)c1O, COc1cc(Cc2c(N)ccnc2N)cc(OC)c1O is 4.1-fold higher in IC50: about 10 mM for the first, 41 mM for the second. The first is the more potent here.

COc1cc(CC2C=CC(N)=NC2=O)cc(OC)c1O (centres undefined) and CCc1cc(Cc2cc(Cc3cc(CC)c(O)c(CC)c3)c(N)nc2N)cc(CC)c1O are the same in IC50: about 1 mM for the first, about 1 mM for the second.

biological target: T1, Dihydrofolate reductase (Rattus norvegicus); test: Tested for inhibition of dihydrofolate reductase enzyme purified from rat liver at a concentration of 1x 10 e6 M; conditions: not given; summary of the method: as §1

First: COc1cc(Cc2cnc(N)cc2N)cc(OC)c1OC
Second: COc1cc(CNc2cccc(N)n2)cc(OC)c1O
The inhibition of the first is higher: 7% for the first, 0% for the second.

tested on: not listed separately; test: Dissociation constant (pKa); type: physicochemical; conditions: read-out: Dissociation constant

COc1cc(Cc2cnc(N)c(F)c2N)cc(OC)c1O and COc1cc(Cc2cnc(N)c(Br)c2N)cc(OC)c1O are within 0.2 log units of each other in pKa: 7.15 for the first, 7.2 for the second.

Going from CCOC(=O)Nc1ccnc(C(N)=O)c1 to CCOC(=O)Nc1ccnc(NC(=O)OCC)c1, the pKa rises from 3.32 to 5.04.

Nc1ccncc1 [DALFAMPRIDINE] and Nc1ccnc(N)c1 are the same in pKa: 9.25 for the first, 9.25 for the second.

Going from COc1cc(Cc2cc(Cc3cc(OC)c(O)c(OC)c3)c(N)nc2N)cc(OC)c1O to COc1cc(CC2=CC(Cc3cc(OC)c(O)c(OC)c3)C(=O)N=C2N)cc(OC)c1O (centres undefined), the pKa falls from 6.69 to 1.51.

CCc1cc(Cc2ccc(N)nc2N)cc(CC)c1O and COc1cc(Cc2ccc(N)nc2N)cc(OC)c1O are within 0.2 log units of each other in pKa: 6.59 for the first, 6.6 for the second.

Compared with Nc1ccnc(N)c1Br, Nc1ncc(Br)c(N)c1Br is lower in pKa: 7.44 for the first, 5.5 for the second.

Compared with COc1cc(CC2C=CC(N)=NC2=O)cc(OC)c1O (centres undefined), COc1cc(CNc2cccc(N)n2)cc(OC)c1O is higher in pKa: 1.31 for the first, 6.51 for the second.

Going from CCc1cc(Cc2cc(Cc3cc(CC)c(O)c(CC)c3)c(N)nc2N)cc(CC)c1O to COc1cc(Cc2cnc(N)cc2N)cc(OC)c1OC, the pKa rises from 6.63 to 9.03.

COc1cc(CNc2ccnc(N)c2Br)cc(OC)c1O and COc1cc(CNc2ccnc(N)c2F)cc(OC)c1O are within 0.2 log units of each other in pKa: 7.33 for the first, 7.26 for the second.

For Nc1cccc(N)n1, the pKa was 6.73.
